Assay [1] concerns Rattus norvegicus. Briefly: Antihypertensive activity in spontaneously hypertensive rats (SHR) measured by percentage fall in cardiac rhythm (CR) at 1 mg/kg administered intraperitoneally at 24 h;No significance. It is filed as functional, organism-based. Also noted: dose 1 mg/kg. Conditions: Heart. The procedure, abridged:
(§1)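 Unanesthetized Okamoto-strain SHR, male and female, 8 weeks old, 300–350 g, systolic pressure ≥190 mmHg, heart rate 400–650 beats/min; five animals per dose. Given ip at 2.5 mL/kg, dissolved or suspended in normal saline or saline with 0.2% (carboxymethyl)cellulose and 1.0% Tween 80. Tail AP and CR recorded by mechanical transduction at set times; reported as percentage fall from control.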

In assay [2] the test system is Cavia porcellus. The assay is described as follows: Ex vivo inhibition of platelet aggregation induced by AA at 50 mg/kg; No significance. It is filed as functional, organism-based. Also noted: dose 50 mg/kg. An outline of the steps: (§2)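 Fasted male or female guinea pigs (250–300 g, five per group) dosed orally in normal saline or saline with 0.2% (carboxymethyl)cellulose/1.0% Tween 80; controls given vehicle. Under ether, cardiac blood collected into 3.8% citrate. PRP adjusted to […] and aggregation induced by ADP (second wave) or AA, read by absorbance aggregometry. PGE2 and TXB2 measured by RIA.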

For assay [3], the system named is Cavia porcellus. Briefly: Ex vivo inhibition of platelet aggregation induced by ADP-II at 50 mg/kg; No significance. It is filed as functional, organism-based. Also noted: dose 50 mg/kg. The procedure, abridged: as §2
The test system of assay [4] is Cavia porcellus. The assay is described as follows: Ex vivo inhibition of platelet aggregation induced by AA at 30 mg/kg; No significance. It is filed as functional, organism-based. Also noted: dose 30 mg/kg. An outline of the steps:
as §2

The subject of assay [5] is Rattus norvegicus. The assay is described as follows: Antihypertensive activity in spontaneously hypertensive rats (SHR) measured by percentage fall in arterial pressure (AP) at 1 mg/kg administered intraperitoneally at 24 h;No significance. Also noted: dose 1 mg/kg. Particulars: Artery. It is filed as functional, organism-based. The procedure, abridged:
as §1

The subject of assay [6] is Rattus norvegicus. The assay is described as follows: Antihypertensive activity in spontaneously hypertensive rats (SHR) measured by percentage fall in cardiac rhythm (CR) at 25 mg/kg administered perorally at 24 h;No significance. It is filed as functional, organism-based. Also noted: dose 25 mg/kg. Conditions: Heart. An outline of the steps: (§3)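 Conscious SHR (Okamoto strain), 8 weeks old, male and female, 300–350 g, systolic BP ≥190 mmHg, CR 400–650 beats/min. Given ip or po at 2.5 mL/kg in normal saline or saline with 0.2% (carboxymethyl)cellulose and 1.0% Tween 80. Tail AP and CR recorded by mechanical transduction at 1, 3, 5 and 24 h, five animals per dose. Effect expressed as % fall versus control.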

The test system of assay [7] is Rattus norvegicus. Briefly: Antihypertensive activity in spontaneously hypertensive rats (SHR) measured by percentage fall in cardiac rhythm (CR) at 25 mg/kg administered intraperitoneally at 24 h;No significance. It is filed as functional, organism-based. Also noted: dose 25 mg/kg. Conditions: Heart. The procedure, abridged:
as §1

For assay [8], the system named is Rattus norvegicus. The assay is described as follows: Antihypertensive activity in spontaneously hypertensive rats (SHR) measured by percentage fall in cardiac rhythm (CR) at 25 mg/kg administered perorally at 1 h;No significance. It is filed as functional, organism-based. Also noted: dose 25 mg/kg. Conditions: Heart. The procedure, abridged:
as §3

Assay [9] concerns Cavia porcellus. The assay is described as follows: Ex vivo inhibition of platelet aggregation induced by ADP-II at 30 mg/kg; No significance. It is filed as functional, organism-based. Also noted: dose 30 mg/kg. An outline of the steps:
as §2

In assay [10] the test system is Rattus norvegicus. Briefly: Percent increase in cardiac rhythm, directly measured on carotid (iv on the jugular vein) of spontaneously hypertensive rats at 1 mg/kg after 240 minutes;No significance. Also noted: dose 1 mg/kg. It is filed as functional, organism-based. Particulars: Heart. An outline of the steps:
(§4)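 Anesthetized (sodium pentobarbital, 70 mg/kg) male and female Okamoto SHR, 8 weeks old, 300–350 g. Given iv into the jugular vein in normal saline. Arterial pressure and cardiac rhythm are recorded directly from the carotid by polygraph at set times after dosing. Each is expressed as percent change from the pre-dose control value.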

Assay [11] addresses T1, Thromboxane-A synthase (Homo sapiens) (UniProt P24557).
T1 sequence (whole entry): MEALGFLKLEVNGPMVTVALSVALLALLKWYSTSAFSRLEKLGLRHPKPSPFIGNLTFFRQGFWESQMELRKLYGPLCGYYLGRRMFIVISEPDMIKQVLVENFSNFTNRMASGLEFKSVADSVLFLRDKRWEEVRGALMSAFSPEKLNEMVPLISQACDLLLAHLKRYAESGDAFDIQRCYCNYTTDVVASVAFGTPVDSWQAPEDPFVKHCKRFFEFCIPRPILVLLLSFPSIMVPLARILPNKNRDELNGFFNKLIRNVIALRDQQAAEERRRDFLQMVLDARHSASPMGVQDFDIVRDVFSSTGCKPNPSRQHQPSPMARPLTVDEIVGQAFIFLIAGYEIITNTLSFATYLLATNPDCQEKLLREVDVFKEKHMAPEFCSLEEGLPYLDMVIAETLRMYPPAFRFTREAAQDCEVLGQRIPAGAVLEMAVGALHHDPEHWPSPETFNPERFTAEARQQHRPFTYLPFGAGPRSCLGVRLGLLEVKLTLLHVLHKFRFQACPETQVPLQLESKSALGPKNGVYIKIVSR
Briefly: Effect on thromboxane synthetase activity on in vitro platelet aggregation induced by AA at 10e -5 M expressed as percent […] in TXB2. It is filed as functional. An outline of the steps: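 Human citrated PRP adjusted to 200 000 […], compound at 10^-5 M final in saline/10% ethylene glycol, incubated at 37 °C. Aggregation induced with arachidonic acid 0.6 mM and read by Born absorbance aggregometry. PGE2 and TXB2 in the aggregated samples measured by radioimmunoassay. n = 5.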

Assay [12] concerns Rattus norvegicus. The assay is described as follows: Antihypertensive activity in spontaneously hypertensive rats (SHR) measured by percentage fall in arterial pressure (AP) at 1 mg/kg administered intraperitoneally at 5 h;No significance significance. Particulars: Artery. Also noted: dose 1 mg/kg. It is filed as functional, organism-based. An outline of the steps: as §1
In assay [13] the test system is Rattus norvegicus. Briefly: Percent increase in cardiac rhythm, directly measured on carotid (iv on the jugular vein) of spontaneously hypertensive rats at 1 mg/kg after 5 minutes;No significance. It is filed as functional, organism-based. Also noted: dose 1 mg/kg. Particulars: Heart. An outline of the steps:
as §4

The subject of assay [14] is Rattus norvegicus. The assay is described as follows: Percent increase in cardiac rhythm, directly measured on carotid (iv on the jugular vein) of spontaneously hypertensive rats at 1 mg/kg after 120 minutes;No significance. It is filed as functional, organism-based. Also noted: dose 1 mg/kg. Conditions: Heart. The procedure, abridged: as §4
For assay [15], the system named is Rattus norvegicus. Briefly: Antihypertensive activity in spontaneously hypertensive rats (SHR) measured by percentage fall in cardiac rhythm (CR) at 1 mg/kg administered intraperitoneally at 5 h;No significance. Conditions: Heart. It is filed as functional, organism-based. Also noted: dose 1 mg/kg. The procedure, abridged: as §1
Assay [16] has as its system Rattus norvegicus. The assay is described as follows: Percent increase in cardiac rhythm, directly measured on carotid (iv on the jugular vein) of spontaneously hypertensive rats at 1 mg/kg after 75 minutes;No significance. It is filed as functional, organism-based. Also noted: dose 1 mg/kg. Particulars: Heart. The procedure, abridged: as §4
The subject of assay [17] is Rattus norvegicus. Briefly: Percent increase in cardiac rhythm, directly measured on carotid (iv on the jugular vein) of spontaneously hypertensive rats at 1 mg/kg after 180 minutes;No significance. It is filed as functional, organism-based. Also noted: dose 1 mg/kg. Particulars: Heart. The procedure, abridged: as §4

Each structure is given as a SMILES string.

`COc1ccc2[nH]c3c(NN)nncc3c2c1`: the “Decrease in AP” value in assay [1], in [5] and in assay [12] was “No significant values” each time. The inhibition – broadly, the share of the control response that was lost under treatment – in assay [2] is “No significant values”; in assay [3] it was “No significant values”; in assay [4], “No significant values”; in assay [9], “No significant values”; in assay [11] it was 40%. In addition, the “Decrease in CR” value in assay [6], in [7], in assay [8] and in assay [15] was “No significant values” in each case. The Increase result in [10], in assay [13], in assay [14], in assay [16] and in assay [17] was “No significant values” in each case.
